Test results published in ChEMBL document CHEMBL3414437, “Synthesis of CDDO-amino acid-nitric oxide donor trihybrids as potential antitumor agents against both drug-sensitive and drug-resistant colon cancer” (J Med Chem, 2015).
pIC50: −log10 of the molar value.

Legend:
[1] = system: HCT-8; experiment: Induction of apoptosis in FU-resistant human HCT8 cells assessed as early apoptotic cells level at 1 uM incubated for 24 hrs by FITC-Annexin-V and propidium iodide staining based flow cytometry (reference value: 2.07%); type: functional
[2] = system: HCT-8; experiment: Induction of apoptosis in FU-resistant human HCT8 cells assessed as late apoptotic cells level at 0.5 uM incubated for 24 hrs by FITC-Annexin-V and propidium iodide staining based flow cytometry (reference value: 0.95%); type: functional
[3] = system: HCT-8; experiment: Induction of apoptosis in FU-resistant human HCT8 cells assessed as early apoptotic cells level at 0.5 uM incubated for 24 hrs by FITC-Annexin-V and propidium iodide staining based flow cytometry (reference value: 2.07%); type: functional
[4] = system: HCT-8; experiment: Induction of apoptosis in human HCT8 cells assessed as necrotic cells level at 0.25 uM incubated for 24 hrs by FITC-Annexin-V and propidium iodide staining based flow cytometry (reference value: 2.58%); type: functional
[5] = system: HCT-8; experiment: Induction of apoptosis in FU-resistant human HCT8 cells assessed as late apoptotic cells level at 1 uM incubated for 24 hrs by FITC-Annexin-V and propidium iodide staining based flow cytometry (reference value: 0.95%); type: functional
[6] = system: HCT-8; experiment: Induction of apoptosis in human HCT8 cells assessed as necrotic cells level at 1 uM incubated for 24 hrs by FITC-Annexin-V and propidium iodide staining based flow cytometry (reference value: 2.58%); type: functional
[7] = system: HCT-8; experiment: Induction of apoptosis in human HCT8 cells assessed as viable cells level at 1 uM incubated for 24 hrs by FITC-Annexin-V and propidium iodide staining based flow cytometry (reference value: 92%); type: functional
[8] = system: HCT-8; experiment: Induction of apoptosis in FU-resistant human HCT8 cells assessed as viable cells level at 1 uM incubated for 24 hrs by FITC-Annexin-V and propidium iodide staining based flow cytometry (reference value: 90%); type: functional
[9] = Antiproliferative activity against human CCD-841-CoN cells assessed as inhibition of cell proliferation after 72 hrs by MTT assay; type: cell-based
Outline: (§1)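 Cells (1.0 × 10^4/well) grown overnight in DMEM with 10% FBS. Treated in triplicate with eight concentrations ([…]) of compound from DMSO stock, final DMSO <0.4%, for 72 h. MTT added for the last 4 h, formazan dissolved in DMSO, read at 570 nm. Inhibition = (Acontrol−Atreated)/Acontrol. IC50 given as mean ± SD of three independent experiments.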

[10] = system: HCT-8; experiment: Induction of apoptosis in human HCT8 cells assessed as viable cells level at 0.25 uM incubated for 24 hrs by FITC-Annexin-V and propidium iodide staining based flow cytometry (reference value: 92%); type: functional
[11] = system: HCT-8; experiment: Induction of apoptosis in FU-resistant human HCT8 cells assessed as early apoptotic cells level at 0.25 uM incubated for 24 hrs by FITC-Annexin-V and propidium iodide staining based flow cytometry (reference value: 2.07%); type: functional
[12] = system: HCT-8; experiment: Induction of apoptosis in human HCT8 cells assessed as early apoptotic cells level at 0.25 uM incubated for 24 hrs by FITC-Annexin-V and propidium iodide staining based flow cytometry (reference value: 1.21%); type: functional
[13] = system: HCT-8; experiment: Induction of apoptosis in human HCT8 cells assessed as late apoptotic cells level at 0.25 uM incubated for 24 hrs by FITC-Annexin-V and propidium iodide staining based flow cytometry (reference value: 4.23%); type: functional
[14] = system: HCT-8; experiment: Induction of apoptosis in human HCT8 cells assessed as necrotic cells level at 0.5 uM incubated for 24 hrs by FITC-Annexin-V and propidium iodide staining based flow cytometry (reference value: 2.58%); type: functional
[15] = system: HCT-8; experiment: Induction of apoptosis in FU-resistant human HCT8 cells assessed as necrotic cells level at 0.5 uM incubated for 24 hrs by FITC-Annexin-V and propidium iodide staining based flow cytometry (reference value: 0.958%); type: functional
[16] = system: HCT-8; experiment: Induction of apoptosis in human HCT8 cells assessed as early apoptotic cells level at 0.5 uM incubated for 24 hrs by FITC-Annexin-V and propidium iodide staining based flow cytometry (reference value: 1.21%); type: functional
[17] = system: HCT-8; experiment: Induction of apoptosis in FU-resistant human HCT8 cells assessed as necrotic cells level at 1 uM incubated for 24 hrs by FITC-Annexin-V and propidium iodide staining based flow cytometry (reference value: 0.958%); type: functional
[18] = Antiproliferative activity against human HCT8 cells assessed as inhibition of cell proliferation after 72 hrs by MTT assay; type: functional, cell-based; conditions: HCT-8, 72 h; outline: as §1
[19] = system: HCT-8; experiment: Induction of apoptosis in human HCT8 cells assessed as viable cells level at 0.5 uM incubated for 24 hrs by FITC-Annexin-V and propidium iodide staining based flow cytometry (reference value: 92%); type: functional
[20] = system: HCT-8; experiment: Induction of apoptosis in FU-resistant human HCT8 cells assessed as necrotic cells level at 0.25 uM incubated for 24 hrs by FITC-Annexin-V and propidium iodide staining based flow cytometry (reference value: 0.958%); type: functional
[21] = system: HCT-8; experiment: Induction of apoptosis in human HCT8 cells assessed as late apoptotic cells level at 0.5 uM incubated for 24 hrs by FITC-Annexin-V and propidium iodide staining based flow cytometry (reference value: 4.23%); type: functional
[22] = Antiproliferative activity against 5-FU resistant human HCT8 cells assessed as inhibition of cell proliferation after 72 hrs by MTT assay; type: functional, cell-based; conditions: HCT-8, 72 h; outline: as §1
[23] = system: HCT-8; experiment: Induction of apoptosis in FU-resistant human HCT8 cells assessed as late apoptotic cells level at 0.25 uM incubated for 24 hrs by FITC-Annexin-V and propidium iodide staining based flow cytometry (reference value: 0.95%); type: functional
[24] = system: HCT-8; experiment: Induction of apoptosis in human HCT8 cells assessed as late apoptotic cells level at 1 uM incubated for 24 hrs by FITC-Annexin-V and propidium iodide staining based flow cytometry (reference value: 4.23%); type: functional
[25] = system: Mus musculus; experiment: Toxicity in nude BALB/c mouse xenografted with FU-resistant human HCT8 cells assessed as abnormal color changes in liver at 59.4 umol/kg administered as via oral gavage daily for 21 days; type: organism-based, HCT-8; conditions: in vivo, 504 h
Outline: (§2)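 Male BALB/c nude mice aged 6-8 weeks, implanted s.c. in the right flank with HCT-8/5-FU cells (2 × 10^6). Once tumors reached 180-200 mm3 (days 9-11), randomized to daily gavage for 21 days in cremophor-EL/DMSO/PBS (1:1:8), 0.2 mL. At the end, liver, kidney, lung and heart checked for size, colour and weight. n = 8 per group.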

[26] = system: HCT-8; experiment: Induction of apoptosis in FU-resistant human HCT8 cells assessed as viable cells level at 0.5 uM incubated for 24 hrs by FITC-Annexin-V and propidium iodide staining based flow cytometry (reference value: 90%); type: functional
[27] = system: HCT-8; experiment: Induction of apoptosis in human HCT8 cells assessed as early apoptotic cells level at 1 uM incubated for 24 hrs by FITC-Annexin-V and propidium iodide staining based flow cytometry (reference value: 1.21%); type: functional
[28] = system: HCT-8; experiment: Induction of apoptosis in FU-resistant human HCT8 cells assessed as viable cells level at 0.25 uM incubated for 24 hrs by FITC-Annexin-V and propidium iodide staining based flow cytometry (reference value: 90%); type: functional
[29] = system: Mus musculus; experiment: Toxicity in nude BALB/c mouse xenografted with FU-resistant human HCT8 cells assessed as abnormal size changes in lung at 17.8 to 35.7 umol/kg administered as via oral gavage daily for 21 days; type: organism-based, HCT-8; conditions: in vivo, 504 h; outline: as §2

| SMILES | Activity [1] [%] | Activity [2] [%] | Activity [3] [%] | Activity [4] [%] | Activity [5] [%] | Activity [6] [%] | Activity [7] [%] | Activity [8] [%] | pIC50 [9] | Activity [10] [%] | Activity [11] [%] | Activity [12] [%] | Activity [13] [%] | Activity [14] [%] | Activity [15] [%] | Activity [16] [%] | Activity [17] [%] | pIC50 [18] | Activity [19] [%] | Activity [20] [%] | also measured |
| --- | --- | --- | --- | --- | --- | --- | --- | --- | --- | --- | --- | --- | --- | --- | --- | --- | --- | --- | --- | --- | --- |
| COC(=O)[C@]12CCC(C)(C)C[C@H]1[C@H]1C(=O)C=C3[C@@]4(C)C=C(C#N)C(=O)C(C)(C)[C@@H]4CC[C@@]3(C)[C@]1(C)CC2 [BARDOXOLONE METHYL] | 10.9 | 28.1 | 6.01 | 2.13 | 36 | 3.31 | 57.5 | 51.2 | 6.50 | 79.5 | 5.15 | 3.78 | 14 | 3.18 | 1.73 | 6.8 | 1.52 | 6.40 | 65.1 | 3.2 | Activity [21]: 18.7%; pIC50 [22]: 6.44; Activity [23]: 20.5%; Activity [24]: 29.8%; Activity [25]: Non-toxic; Activity [26]: 64.2%; Activity [27]: 9.42%; Activity [28]: 71.1% |
| CC1(C)CC[C@]2(C(=O)NCC(=O)OCC#CCOc3no[n+]([O-])c3S(=O)(=O)c3ccccc3)CC[C@]3(C)[C@H](C(=O)C=C4[C@@]5(C)C=C(C#N)C(=O)C(C)(C)[C@@H]5CC[C@]43C)[C@@H]2C1 | 13.5 | 34.6 | 7.59 | 2.31 | 44.9 | 3.58 | 67.1 | 34.3 | 5.89 | 74 | 5.44 | 3.92 | 10.3 | 4.1 | 7.65 | 5.34 | 7.36 | 6.53 | 62.8 | 2.53 | Activity [29]: Non-toxic; Activity [21]: 24.7%; pIC50 [22]: 6.63; Activity [23]: 21.4%; Activity [24]: 39%; Activity [26]: 49.8%; Activity [27]: 9.51%; Activity [28]: 70.8% |
